Data: ChEMBL document CHEMBL4138115, “An evaluation of Minor Groove Binders as anti-fungal and anti-mycobacterial therapeutics” (Eur J Med Chem, 2017)
Converted amounts (≈) assume the structure as drawn. The source made the active and inactive calls. The rule behind the calls is not given here.

How the values were obtained:
Cryptococcus neoformans = test: Antifungal activity against Cryptococcus neoformans ATCC 208821 after 24 hrs by resazurin dye-based two-fold serial dilution assay; type: functional
Salmon testes DNA = test: Binding affinity to wild type salmon sperm DNA assessed as change in melting temperature at 10 uM; type: nucleic-acid assay; settings: Salmonidae
[1] = system: Trypanosoma brucei brucei; test: Antiparasitic activity against Trypanosoma brucei brucei Lister 427 after 48 hrs by Alamar blue assay; type: functional, organism-based; settings: Lister 427, 48 h
Summary of the method: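 Bloodstream-form Lister 427 in HMI-9 with 10% heat-inactivated FBS, counted by haemocytometer and seeded at 2 × 10⁴ cells/mL over serial compound dilutions. After 48 h at 37 °C, 5% CO₂, resazurin (0.49 mM solution in PBS) added for a further 24 h. Fluorescence ex 544/em 590 nm; EC50 from curve fit. Duplicates, at least three independent occasions.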

[2] = system: Mycobacterium tuberculosis; test: Antimycobacterial activity against GFP labelled Mycobacterium tuberculosis H37Rv up to 14 days by fluorescence assay; type: functional
Summary of the method: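 GFP-labelled Mtb H37Rv at 1 × 10^5 CFU/well in 7H9 broth with 10% OADC and 25 kanamycin. Two-fold compound dilutions were tested. Incubated at 37 °C without shaking.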

Candida albicans = test: Antifungal activity against Candida albicans ATCC 90028 after 24 hrs by resazurin dye-based two-fold serial dilution assay; type: functional; settings: ATCC 90028, 24 h
Trypanosoma congolense = test: Antiparasitic activity against Trypanosoma congolense IL3000 after 69 hrs by Alamar blue assay; type: functional, organism-based; settings: IL3000, 69 h
Summary of the method: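 Bloodstream-form IL3000 counted electronically and seeded at 1.25 × 10⁵ trypanosomes/ml into threefold serial compound dilutions. Kept 69 h at 34 °C, 5% CO₂, then resazurin (12.5 mg per 100 mL PBS) added for 3 h. Fluorescence ex 536/em 588 nm gives EC50. Three separate assay runs.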

[3] = Lipophilicity of the compound assessed as retention time by HPLC method; type: physicochemical
Summary of the method: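 Reverse-phase C18 HPLC with water and acetonitrile, each containing 0.1% TFA. Gradient runs from 100% water to 100% acetonitrile over 1 h; lipophilicity reported as retention time in minutes.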

Staphylococcus aureus = test: Antibacterial activity against methicillin-resistant Staphylococcus aureus ATCC 43300 after 18 hrs by two-fold serial dilution assay; type: functional; settings: ATCC 43300, 18 h
Summary of the method: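 MRSA ATCC 43300 grown overnight in cation-adjusted Mueller Hinton broth at 37 °C, diluted 40-fold, grown 1.5–3 h to mid-log. Inoculated at 5 × 10⁵ CFU/mL into two-fold compound dilutions (final 32–0.25 range). Incubated 18 h at 37 °C without shaking; OD600 read. Inhibition normalised to media-only and untreated-bacteria controls. MIC taken as lowest concentration giving ≥80% inhibition; duplicates (n = 2).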

[4] = Cytotoxicity against HEK293 cells reduction in cell viability after 20 hrs by resazurin dye based fluorescence assay; settings: human
Summary of the method: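 HEK-293 cells at 4000 per well in DMEM with 10% FBS, exposed to two-fold dilutions from 32 to 0.25 (final) for 20 h at 37 °C, 5% CO₂. Resazurin added (100 final) for 3 h more; fluorescence ex 560/em 590 nm. CC50 is the concentration giving 50% cytotoxicity. Duplicates.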

[5] = Selectivity index, ratio of CC50 for cytotoxicity against HEK293 cells to MIC50 for antimycobacterial activity against GFP labelled Mycobacterium tuberculosis H37Rv; type: toxicity, cell-based; settings: human, read-out: Selectivity Index

Compound | MIC70 (Cryptococcus neoformans) | ΔTm (Salmon testes DNA) | EC50 [1] | MIC99 [2] | MIC80 (Candida albicans) | EC50 (Trypanosoma congolense) | Retention_time [3] | MIC80 (Staphylococcus aureus) | CC50 at 20 h [4] | MIC99 ([2]; 336 h) | selectivity ratio [5]
COc1cccc(C(=N)Nc2cc(C(=O)Nc3cc(C(=O)Nc4cc(C(=O)NCCCN(C)C)n(C)c4)n(C)c3)n(C)c2)c1 | >32 µg/mL | 11 °C | 44 µM | inactive | > 32 µg/mL | 1.4 µM | 17.5 min | > 32 µg/mL | – | – | –
CC(C)CCc1sc(NC(=O)c2cc(NC(=O)c3cc(NC(=N)N)cn3C)cn2C)nc1C(=O)NCCCN(C)C | 4 µg/mL (≈ 6.84 µM) | 4 °C | 15 µM | inactive | > 32 µg/mL | 6.1 µM | 23.4 min | 16 µg/mL (≈ 27.4 µM) | 20 µg/mL (≈ 34.2 µM) | – | –
CN(C)CCCNC(=O)c1cc(NC(=O)c2cc(NC(=O)c3cc(NC(=N)c4ccccc4)cn3C)cn2C)cn1C | >32 µg/mL | 11 °C | > 100 µM | inactive | > 32 µg/mL | 2.2 µM | 17.8 min | > 32 µg/mL | – | – | –
CC(=O)Nc1cc(C(=O)Nc2cc(C(=O)Nc3nc(C(=O)NCCCN(C)C)c(CCC(C)C)s3)n(C)c2)n(C)c1 | 16 µg/mL (≈ 27.4 µM) | 4 °C | 28 µM | inactive | > 32 µg/mL | 9.1 µM | 27.1 min | 16 µg/mL (≈ 27.4 µM) | > 32 µg/mL | – | –
CC(C)CCc1sc(NC(=O)c2cc(NC(=O)c3cc(NC(=N)c4ccccc4)cn3C)cn2C)nc1C(=O)NCCCN(C)C | 4 µg/mL (≈ 6.19 µM) | 7 °C | 23 µM | – | > 32 µg/mL | 5.8 µM | 26.2 min | > 32 µg/mL | > 32 µg/mL | 25 µg/mL (≈ 38.7 µM) | –
CC(C)CCc1sc(NC(=O)c2cc(NC(=O)c3cc(NC(=N)c4cccc(F)c4)cn3C)cn2C)nc1C(=O)NCCCN(C)C | 8 µg/mL (≈ 12.1 µM) | 4 °C | 18 µM | – | > 32 µg/mL | 5.5 µM | 26.2 min | 8 µg/mL (≈ 12.1 µM) | 18 µg/mL (≈ 27.1 µM) | 3.1 µg/mL (≈ 4.67 µM) | 25
CC(C)CCn1cc(NC(=O)c2cc(NC(=O)c3cc(NC(=N)c4cnc5ccccc5c4)cn3C)cn2C)cc1C(=O)NCCCN(C)C | 8 µg/mL (≈ 11.8 µM) | 17 °C | 2.7 µM | – | > 32 µg/mL | 0.82 µM | 24.8 min | 32 µg/mL (≈ 47.1 µM) | 12 µg/mL (≈ 17.7 µM) | 25 µg/mL (≈ 36.8 µM) | –
CC(C)CCc1sc(NC(=O)c2cc(NC(=O)c3cc(NC(=N)c4ccc(F)cc4)cn3C)cn2C)nc1C(=O)NCCCN(C)C | 4 µg/mL (≈ 6.03 µM) | 9 °C | 18 µM | – | > 32 µg/mL | 10 µM | 26.2 min | 8 µg/mL (≈ 12.1 µM) | 18 µg/mL (≈ 27.1 µM) | 3.1 µg/mL (≈ 4.67 µM) | 25
CC(C)CCn1cc(NC(=O)c2cc(NC(=O)c3cc(NC(=N)N)cn3C)cn2C)cc1C(=O)NCCCN(C)C | 32 µg/mL (≈ 56.5 µM) | 4 °C | 49 µM | inactive | > 32 µg/mL | 5.2 µM | 20.1 min | > 32 µg/mL | > 32 µg/mL | – | –
CC(C)CCn1cc(NC(=O)c2cc(NC(=O)c3cc(NC(=N)c4ccccc4)cn3C)cn2C)cc1C(=O)NCCCN(C)C | >32 µg/mL | 8 °C | 33 µM | inactive | > 32 µg/mL | 1.2 µM | 22.6 min | > 32 µg/mL | – | – | –
COc1cccc(C(=N)Nc2cc(C(=O)Nc3cc(C(=O)Nc4cc(C(=O)NCCCN(C)C)n(CCC(C)C)c4)n(C)c3)n(C)c2)c1 | >32 µg/mL | 5 °C | 24 µM | inactive | > 32 µg/mL | 1.4 µM | 23.8 min | > 32 µg/mL | > 32 µg/mL | – | –
CC(=O)Nc1cc(C(=O)Nc2cc(C(=O)Nc3cc(C(=O)NCCCN(C)C)n(CCC(C)C)c3)n(C)c2)n(C)c1 | >32 µg/mL | 3 °C | 54 µM | inactive | > 32 µg/mL | 6.5 µM | 22.8 min | > 32 µg/mL | – | – | –
COc1cccc(C(=N)Nc2cc(C(=O)Nc3cc(C(=O)Nc4nc(C(=O)NCCCN(C)C)c(CCC(C)C)s4)n(C)c3)n(C)c2)c1 | 2 µg/mL (≈ 2.96 µM) | 7 °C | 17 µM | – | > 32 µg/mL | 5.8 µM | 26.8 min | 1 µg/mL (≈ 1.48 µM) | > 32 µg/mL | 25 µg/mL (≈ 37 µM) | –
CC(C)CCc1sc(NC(=O)c2cc(NC(=O)c3cc(NC(=N)c4cnc5ccccc5c4)cn3C)cn2C)nc1C(=O)NCCCN(C)C | 0.25 µg/mL (≈ 0.359 µM) | 2 °C | 3.3 µM | inactive | > 32 µg/mL | 1.9 µM | 27.3 min | 1 µg/mL (≈ 1.43 µM) | 1.2 µg/mL (≈ 1.72 µM) | – | –
CN(C)CCCNC(=O)c1cc(NC(=O)c2cc(NC(=O)c3cc(NC(=N)N)cn3C)cn2C)cn1C | >32 µg/mL | 5 °C | > 100 µM | inactive | > 32 µg/mL | 6.2 µM | 14.2 min | > 32 µg/mL | – | – | –
CC(C)CCc1sc(NC(=O)c2cc(NC(=O)c3cc(NC(=N)c4cccc(Cl)c4)cn3C)cn2C)nc1C(=O)NCCCN(C)C | 2 µg/mL (≈ 2.94 µM) | 5 °C | 13 µM | – | > 32 µg/mL | 5.6 µM | 26.9 min | 2 µg/mL (≈ 2.94 µM) | 9.2 µg/mL (≈ 13.5 µM) | 13 µg/mL (≈ 19.1 µM) | –
CN(C)CCCNC(=O)c1cc(NC(=O)c2cc(NC(=O)c3cc(NC(=N)c4cnc5ccccc5c4)cn3C)cn2C)cn1C | 8 µg/mL (≈ 12.8 µM) | > 17 °C | 5.7 µM | – | > 32 µg/mL | 0.6 µM | 19.7 min | > 32 µg/mL | > 32 µg/mL | 25 µg/mL (≈ 40.1 µM) | –
CC(C)CCc1sc(NC(=O)c2cc(NC(=O)c3cc(NC(=N)c4ccc(Cl)cc4)cn3C)cn2C)nc1C(=O)NCCCN(C)C | 4 µg/mL (≈ 5.88 µM) | 4 °C | 13 µM | – | > 32 µg/mL | 4.3 µM | 26.8 min | 8 µg/mL (≈ 11.8 µM) | 10 µg/mL (≈ 14.7 µM) | 13 µg/mL (≈ 19.1 µM) | –
CC(=O)Nc1cc(C(=O)Nc2cc(C(=O)Nc3cc(C(=O)NCCCN(C)C)n(C)c3)n(C)c2)n(C)c1 | >32 µg/mL | 5 °C | > 100 µM | inactive | > 32 µg/mL | 7 µM | 18.3 min | > 32 µg/mL | – | – | –
